Laboratory results from paper PMC3064429 (Bioorganic & medicinal chemistry, 2011).
Blank lines part the entries; values can stand above or below the compound they belong to.

Tests used:
[1] = target: T1, σ2 receptor (Cavia porcellus, UniProt H0V073); assay: Competition binding assay at σ2 receptors with [3H]DTG / 500 nM; design: species or system guinea pig
T1 sequence (H0V073 1-176): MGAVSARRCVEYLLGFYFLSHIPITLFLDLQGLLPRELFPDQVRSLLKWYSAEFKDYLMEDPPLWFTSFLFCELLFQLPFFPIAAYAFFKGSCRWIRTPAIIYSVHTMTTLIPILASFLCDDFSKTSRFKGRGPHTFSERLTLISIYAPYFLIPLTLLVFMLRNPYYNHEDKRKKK

[2] = Compound stability in stock buffer for in vitro binding assays; assay type: physicochemical; settings: for State after 25 days in stock buffer: stock buffer 2.5% AcOH, 1% EtOH in water; for Purity by HPLC after 25 days in stock buffer: 10^-3 M in water with 1% EtOH and 0.1% or 2.5% AcOH
Method in brief: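 Those prepared as HCl or oxalate salts were held instead in 0.1% AcOH with 1% EtOH. After 25 days in stock buffer, purity of each compound was analysed by analytical HPLC.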

[3] = target: σ1 receptor (Cavia porcellus, UniProt Q60492); assay: Competition binding assay at σ1 receptors with [3H]; design: species or system guinea pig
Sequence of σ1 receptor (Cavia porcellus, UniProt Q60492) (Q60492 whole entry): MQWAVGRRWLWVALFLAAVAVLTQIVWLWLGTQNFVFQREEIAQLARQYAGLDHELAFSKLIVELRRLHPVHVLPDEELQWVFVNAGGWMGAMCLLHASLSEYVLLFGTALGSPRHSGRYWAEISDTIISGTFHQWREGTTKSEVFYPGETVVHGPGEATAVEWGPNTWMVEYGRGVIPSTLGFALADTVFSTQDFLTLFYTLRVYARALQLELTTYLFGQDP

[4] = test system: σ1 receptor; settings: cited from earlier work
[5] = test system: σ2 receptor; settings: cited from earlier work

σ2 affinity relative to 1 (in words) ([1]; relative to 1 (Mach Lead)): totally ablated
State after 25 days in stock buffer [2]: totally decomposed
σ1 affinity decreased by a factor, relative to 1 ([3]; relative to 1 (Mach Lead)): 5
Compound: COc1cc2c(cc1OC)N(CCCCNC(=O)c1cc(Br)cc(OC)c1OC)CCC2 [Compound 8, 5-bromo-N-(4-(6,7-dimethoxy-3,4-dihydroquinolin-1(2H)-yl)butyl)-2,3-dimethoxybenzamide]

Purity by HPLC after 25 days in stock buffer [2]: exceeded 95%
Compound: COc1cc2c(cc1OC)CN(CCCCNC(=O)c1cc(Br)cc(OC)c1OC)CCC2 [Compound 6, 5-bromo-N-(4-(7,8-dimethoxy-4,5-dihydro-1H-benzo[c]azepin-2(3H)-yl)butyl)-2,3-dimethoxybenzamide]

Purity by HPLC after 25 days in stock buffer [2]: exceeded 95%
Poorest σ1 affinity by a factor compared to 6 and 7 ([3]; compared to 6 (7R-2) and 7 (7R-1)): 2
Compound: COc1cc2c(cc1OC)CCN(CCCCNC(=O)c1cc(Br)cc(OC)c1OC)CC2 [Compound 4, 5-bromo-N-(4-(7,8-dimethoxy-4,5-dihydro-1H-benzo[d]azepin-3(2H)-yl)butyl)-2,3-dimethoxybenzamide]

Compound: 5-bromo-N-(4-(7,8-dimethoxy-2,3,4,5-tetrahydro-1H-benzo[b]azepin-1-yl)butyl)-2,3-dimethoxybenzamide [Compound 7]
Poorer σ2 affinity relative to 6 ([1]; 7 (7R-1) vs. 6 (7R-2)): ~30 times
Selectivity Ki σ1 / Ki σ2 ([1]; ratio of Ki values): 0.29
Purity by HPLC after 25 days in stock buffer [2]: exceeded 95%
Poorer σ1 affinity relative to 6 ([3]; 7 (7R-1) vs. 6 (7R-2)): 20%
Ki ([3]; read-out: Ki (nM) σ1, [3H](+)-PTZ, guinea pig brain membranes, mean ± SEM, n = 4): 2560 ± 175 nM

Compound: COc1ccc(CCNCCCCNC(=O)c2cc(Br)cc(OC)c2OC)cc1OC [Compound 2]
Change in σ1 affinity relative to 1 [4]: no change
Decrease in σ2 affinity relative to 1 ([5]; relative to 1): 1700 fold

Compound: COc1cc2c(cc1OC)CN(CCCCNC(=O)c1cc(Br)cc(OC)c1OC)C2 [Compound 3, 5-bromo-N-(4-(5,6-dimethoxyisoindolin-2-yl)butyl)-2,3-dimethoxybenzamide]
Improvement of σ2 affinity over that of 1 ([1]; relative to 1): 70%
Purity by HPLC after 25 days in stock buffer [2]: exceeded 95%
Decrease in σ1 affinity relative to 1 ([3]; relative to 1): approximately 50%

Purity by HPLC after 25 days in stock buffer [2]: exceeded 95%
Compound: 5-bromo-N-(4-((3,4-dimethoxyphenethyl)(methyl)amino)butyl)-2,3-dimethoxybenzamide [Compound 9]

State after 25 days in stock buffer [2]: totally decomposed
Poorer σ1 affinity, 3 vs. 5 ([3]; 3 (5R-2) vs. 5 (5R-1)): 3 times
Compound: COc1cc2c(cc1OC)N(CCCCNC(=O)c1cc(Br)cc(OC)c1OC)CC2 [Compound 5, 5-bromo-N-(4-(5,6-dimethoxyindolin-1-yl)butyl)-2,3-dimethoxybenzamide]

Compound: COc1cc2c(cc1OC)CN(CCCCNC(=O)c1cc(Br)cc(OC)c1OC)CC2 [Compound 1]
Ki ([5]; read-out: Ki (nM) σ2): 8.2 nM
